Screening results (PubChem)
FN deposition inh = fibronectin deposition inhibition; AH1F fibroblasts, Alexa488-fibronectin deposition fluorescence, overnight; inhibition, % at 12.6 µM; AID 743247; 0.086% of 350,000 active;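 active means mean inhibition across replicates of 30% or more, regardless of how many single replicates reach that level; inconclusive means mean under 30% yet at least half of replicates reach 30%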;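 further: positive control wells lacked labelled fibronectin entirely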
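Material: AH1F fibroblast monolayer depositing Alexa488-labelled fibronectin into matrix / Amount: 10000 AH1F cells per well / Signal: fluorescence 485/525 nm / Medium: DMEM, 2% serum / Compound: single dose, pinned / Incubation: 1 h cell adhesion before compound, then overnight fibronectin incubation / Reagent: Alexa488-FN, 24 nM final / Read-out: inhibition of fibronectin deposition signal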
PGC1a acetyl inh = PGC1a acetylation modulation, inhibitor mode | U2OS PGC1a acetylation, AlphaScreen anti-acetyl-lysine; with virally co-expressed GCN5 acetyltransferase | inhibition, % at 15.6 µM | 0.17% of 350,000 active | AID 651687;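 active means every replicate shows inhibition of at least 40%; inconclusive means mean inhibition at least 40% but some replicate below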;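 further: 0% = neutral control wells and 100% = positive control wells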
PAX8 reporter = PAX8 transcriptional activity inhibition; RMG-I TPO-luciferase reporter, SteadyGlo, 24 h; inhibition, % at 12.6 µM; 1.2% of 360,000 active; AID 652154;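 active means mean replicate inhibition at least 60% with every replicate also reaching 60%; inconclusive means only one of the two criteria is met; inactive means mean below 60% and not all replicates reaching 60%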;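 further: luciferase light reporting Pax8 driven TPO promoter activity; plate controls were median of neutral control wells for no effect and mitoxantrone controls for full effect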
Env fusion inh = HIV envelope-mediated fusion inhibition; HeLa-JRFL Env/CEM21 cell fusion, luciferase; inhibition, % at 12.3 µM; 1.1% of 360,000 active; AID 651610;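 active means mean replicate inhibition score of at least 50 and every replicate individually at or above 50; inconclusive means only one of the two criteria met; inactive means mean below 50 and not all replicates reaching 50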;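 further: 0% = plate neutral controls and 100% = maraviroc near 300 nM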
EWS-Fli inh = blocks EWS/Fli oncoprotein-driven transcription; A673 NR0B1-luciferase reporter, viability-normalised; inhibition, % at 12.6 µM; 0.67% of 350,000 active; AID 651661;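 active means mean inhibition of at least 50% after viability correction, with every replicate also passing that limit; inconclusive means mean reaches 50% but only one of two replicates passes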;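 further: firefly luciferase signal divided by Alamar Blue viability fluorescence both relative to DMSO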
FGF22 binding = binders of recombinant human FGF22 by thermal shift | Q9HCT0 | SYPRO orange fluorescence; percent of sucrose octasulfate shift, DMSO zero | activity (Tm shift, normalised), % at 9.99 µM | 1.5% of 340,000 active;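 active means mean Tm shift, scaled 0 neutral to 100 positive control, at about 1.3% or above, every replicate too, limit read from the data; inconclusive means no clear call, values can overlap the other calls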
Target sequence (Q9HCT0 whole entry, looked up): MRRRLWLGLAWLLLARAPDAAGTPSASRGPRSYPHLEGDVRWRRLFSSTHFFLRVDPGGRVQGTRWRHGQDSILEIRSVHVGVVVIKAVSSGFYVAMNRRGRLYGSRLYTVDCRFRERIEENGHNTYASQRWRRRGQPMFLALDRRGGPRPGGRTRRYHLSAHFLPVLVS
Numbers without * were called inactive; [ ] = dose if it differs, or a comment. Compounds with a hit are over-represented: about 3.1% of the library has one in this group of screens.

How did C[C@H](CO)N1C[C@H](C)[C@@H](CN(C)CC2CCCC2)Oc2ncc(C#C[C@@H](C)O)cc2C1=O do in these assays?
FN deposition inh: -2; PGC1a acetyl inh: 14; PAX8 reporter: -9; Env fusion inh: -9[16.7 µM]; EWS-Fli inh: -11; FGF22 binding: 0

Results for CCN(C[C@H]1N[C@@](C)(C(=O)OC)[C@H]2C(=O)N(C)C(=O)[C@@H]12)C(=O)c1ccccc1 ?
FN deposition inh: -10; PAX8 reporter: 0; Env fusion inh: -10; EWS-Fli inh: -9; FGF22 binding: 0

How did C[C@@H]1CCCCO[C@@H](CN(C)C(=O)Nc2ccccc2)[C@@H](C)CN([C@H](C)CO)C(=O)c2cc(NC(=O)Nc3ccc(C(F)(F)F)cc3)ccc2O1 do in these assays?
PGC1a acetyl inh: 20; PAX8 reporter: 5; EWS-Fli inh: -19; FGF22 binding: 0

How did COc1ccc(S(=O)(=O)Nc2ccc3c(c2)C(=O)N([C@@H](C)CO)C[C@H](C)[C@@H](CN(C)Cc2ccc(Oc4ccccc4)cc2)O3)cc1 do in these assays?
PGC1a acetyl inh: 5; PAX8 reporter: -4; Env fusion inh: 63*[16.7 µM]; EWS-Fli inh: 11; FGF22 binding: 0

What do the screens show for `COc1ccc(S(=O)(=O)N(C)C[C@H]2Oc3cc(Br)ccc3S(=O)(=O)N([C@H](C)CO)C[C@H]2C)cc1`?
FN deposition inh: 2; PGC1a acetyl inh: 4; PAX8 reporter: 19; Env fusion inh: inconclusive; EWS-Fli inh: 9; FGF22 binding: 0

What do the screens show for `Cc1cc(C)c2nc(N3CCCN(C(=O)c4ccco4)CC3)c(C#N)cc2c1`?
PGC1a acetyl inh: -3; Env fusion inh: 33

Results for C[C@@H](NC(=O)C[C@@H]1CC[C@H]2[C@@H](COC[C@H](O)CN2C(=O)Nc2cccc(Cl)c2)O1)c1ccccc1 ?
FN deposition inh: 4; PGC1a acetyl inh: -1; PAX8 reporter: 20; Env fusion inh: -25[16.7 µM]; EWS-Fli inh: -15; FGF22 binding: 0

Results for CCCNC(=O)C[C@@H]1CC[C@@H]2[C@@H](COc3ccc(NC(=O)c4cccc(C(F)(F)F)c4)cc3C(=O)N2C)O1 ?
FN deposition inh: 2; PGC1a acetyl inh: 5; PAX8 reporter: 2; Env fusion inh: -6[16.7 µM]; EWS-Fli inh: 5; FGF22 binding: 0

What do the screens show for `CS(=O)(=O)N1CCN(C(=O)Nc2ccccc2)CC1`?
FN deposition inh: -5; PAX8 reporter: 5; Env fusion inh: 4; EWS-Fli inh: -7; FGF22 binding: 43*

Results for O=C(/C=C/Nc1ccc(F)cc1F)c1ccco1 ?
FN deposition inh: -3; PGC1a acetyl inh: -7; PAX8 reporter: -36; Env fusion inh: -159; EWS-Fli inh: 65*; FGF22 binding: 0

Results for Cc1ccc(-c2ccc(=O)n(CCC(=O)N3CCN(c4ccccc4)CC3)n2)cc1 ?
FN deposition inh: 0; PGC1a acetyl inh: -4; PAX8 reporter: 63*; Env fusion inh: 5; EWS-Fli inh: -3; FGF22 binding: 0

Results for COc1cccc(S(=O)(=O)N(C)C[C@H]2Oc3cc(C#CCC(C)C)ccc3S(=O)(=O)N([C@H](C)CO)C[C@H]2C)c1 ?
FN deposition inh: -6; PGC1a acetyl inh: 7; Env fusion inh: 73*[16.7 µM]; EWS-Fli inh: 20; FGF22 binding: 0

How did CC(C)CN=C(NS(=O)(=O)c1ccccc1)C(Cl)(Cl)Cl do in these assays?
FN deposition inh: 2; PAX8 reporter: 100*; Env fusion inh: -53; EWS-Fli inh: 45; FGF22 binding: 0

Results for COc1ccc(-n2ncc(S(=O)(=O)c3ccccc3)c2-c2ccc(Cl)cc2)cc1 ?
FN deposition inh: 0; PGC1a acetyl inh: -47; Env fusion inh: 60*

Results for Cc1cc(N/N=C/c2ccc(O)cc2O)nc(-n2nc(C)cc2C)n1 ?
FN deposition inh: 17; PGC1a acetyl inh: 35; PAX8 reporter: 25; Env fusion inh: 56*

How did O=C(Nc1nnc(S(=O)(=O)N2CCCCCC2)s1)c1ccccc1Br do in these assays?
FN deposition inh: -5; PGC1a acetyl inh: -8; PAX8 reporter: -20; Env fusion inh: -7; EWS-Fli inh: 1; FGF22 binding: 0
